Values belong to the compound of their own block, whether it stands above or below them.
Tests used:
[1] = target: Epidermal growth factor receptor (Homo sapiens, UniProt P00533); assay: Inhibition of EGFR (unknown origin) using poly(Glu,Tyr)4:1 as substrate in presence of [gamma-33P]-ATP after 60 mins by scintillation counting analysis
[2] = target: Vascular endothelial growth factor receptor 2 (Homo sapiens, UniProt P35968); assay: Inhibition of VEGFR2 (unknown origin) using poly(Glu,Tyr)4:1 as substrate in presence of [gamma-33P]-ATP after 60 mins by scintillation counting analysis
Summary of the method: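 Radiometric ATP-competition assay at 30 °C for 60 min. Kinase was 20 ng/50 µL with Poly(Glu,Tyr)4:1 substrate at 125 ng/50 µL. Buffer was 70 mM HEPES-NaOH pH 7.5 with 3 mM MgCl2, 3 mM MnCl2, 3 µM orthovanadate, 1.2 mM DTT, 50 µg/mL PEG20000 and 15 µM [γ-33P]-ATP. The stop was 2% phosphoric acid, and 33Pi incorporation was counted by scintillation. Ten concentrations from 3 nM to 100 µM gave IC50.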

NCI-H460 = assay: Growth inhibition of human NCI-H460 cells at 10 uM after 48 hrs by sulforhodamine assay relative to control; format: functional; details: NCI-H460, 48 h, read-out: GI
Summary of the method: (§1)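 Tested at a single 10 µM concentration in the NCI tumour cell panel screen. Growth inhibition was read by sulforhodamine B staining.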

MDA-MB-231 = assay: Growth inhibition of human MDA-MB-231 cells at 10 uM after 48 hrs by sulforhodamine assay relative to control; format: functional; details: MDA-MB-231, 48 h, read-out: GI; summary of the method: as §1
Hs-578T = assay: Growth inhibition of human Hs578T cells at 10 uM after 48 hrs by sulforhodamine assay relative to control; format: functional; details: read-out: GI; summary of the method: as §1
BT-549 = assay: Growth inhibition of human BT549 cells at 10 uM after 48 hrs by sulforhodamine assay relative to control; format: functional; details: BT-549, 48 h, read-out: GI; summary of the method: as §1
HOP-92 = assay: Growth inhibition of human HOP92 cells at 10 uM after 48 hrs by sulforhodamine assay relative to control; format: functional; details: HOP-92, 48 h, read-out: GI; summary of the method: as §1
MDA-MB-468 = assay: Growth inhibition of human MDA-MB-468 cells at 10 uM after 48 hrs by sulforhodamine assay relative to control; format: functional; details: MDA-MB-468, 48 h, read-out: GI; summary of the method: as §1
HOP-62 = assay: Growth inhibition of human HOP62 cells at 10 uM after 48 hrs by sulforhodamine assay relative to control; format: functional; details: HOP-62, 48 h, read-out: GI; summary of the method: as §1
[3] = target: Casein kinase I isoform alpha (Homo sapiens, UniProt P48729); assay: Inhibition of CK1 alpha (unknown origin)
Summary of the method: (§2)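 ATP-competition kinase assay run at several inhibitor concentrations. Reduced phosphorylation of the kinase substrate was measured by scintillation counting, and IC50 values were derived.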

[4] = Solubility of the compound in pH 7.5 HEPES-NaOH buffer at > 100 uM; format: physicochemical
Myotonin-protein kinase = Myotonin-protein kinase (Homo sapiens, UniProt Q09013); assay: Inhibition of DMPK (unknown origin); summary of the method: as §2
[5] = target: Interleukin-1 receptor-associated kinase 1 (Homo sapiens, UniProt P51617); assay: Inhibition of IRAK (unknown origin); summary of the method: as §2
[6] = target: Tyrosine-protein kinase JAK2 (Homo sapiens, UniProt O60674); assay: Inhibition of JAK2 (unknown origin); summary of the method: as §2
[7] = target: Serine/threonine-protein kinase MARK1 (Homo sapiens, UniProt Q9P0L2); assay: Inhibition of MARK1 (unknown origin); summary of the method: as §2
[8] = target: Dual specificity mitogen-activated protein kinase kinase 1 (Homo sapiens, UniProt Q02750); assay: Inhibition of MEK1 (unknown origin); summary of the method: as §2
[9] = target: Tyrosine-protein kinase ABL1 (Homo sapiens, UniProt P00519); assay: Inhibition of c-Abl (unknown origin); summary of the method: as §2
[10] = target: Protein kinase C alpha type (Homo sapiens, UniProt P17252); assay: Inhibition of PKC alpha (unknown origin); summary of the method: as §2
[11] = target: Activin receptor type-1-like (Homo sapiens, UniProt P37023); assay: Inhibition of ALK1 (unknown origin); summary of the method: as §2
Wee1-like protein kinase = Wee1-like protein kinase (Homo sapiens, UniProt P30291); assay: Inhibition of Wee1 (unknown origin); summary of the method: as §2
[12] = target: Mitogen-activated protein kinase kinase kinase 21 (Homo sapiens, UniProt Q5TCX8); assay: Inhibition of MLK4 (unknown origin); summary of the method: as §2
[13] = target: Death-associated protein kinase 1 (Homo sapiens, UniProt P53355); assay: Inhibition of DAPK1 (unknown origin); summary of the method: as §2
[14] = target: Mitogen-activated protein kinase kinase kinase 2 (Homo sapiens, UniProt Q9Y2U5); assay: Inhibition of MEKK2 (unknown origin); summary of the method: as §2

Sequence of Vascular endothelial growth factor receptor 2 (P35968 whole entry): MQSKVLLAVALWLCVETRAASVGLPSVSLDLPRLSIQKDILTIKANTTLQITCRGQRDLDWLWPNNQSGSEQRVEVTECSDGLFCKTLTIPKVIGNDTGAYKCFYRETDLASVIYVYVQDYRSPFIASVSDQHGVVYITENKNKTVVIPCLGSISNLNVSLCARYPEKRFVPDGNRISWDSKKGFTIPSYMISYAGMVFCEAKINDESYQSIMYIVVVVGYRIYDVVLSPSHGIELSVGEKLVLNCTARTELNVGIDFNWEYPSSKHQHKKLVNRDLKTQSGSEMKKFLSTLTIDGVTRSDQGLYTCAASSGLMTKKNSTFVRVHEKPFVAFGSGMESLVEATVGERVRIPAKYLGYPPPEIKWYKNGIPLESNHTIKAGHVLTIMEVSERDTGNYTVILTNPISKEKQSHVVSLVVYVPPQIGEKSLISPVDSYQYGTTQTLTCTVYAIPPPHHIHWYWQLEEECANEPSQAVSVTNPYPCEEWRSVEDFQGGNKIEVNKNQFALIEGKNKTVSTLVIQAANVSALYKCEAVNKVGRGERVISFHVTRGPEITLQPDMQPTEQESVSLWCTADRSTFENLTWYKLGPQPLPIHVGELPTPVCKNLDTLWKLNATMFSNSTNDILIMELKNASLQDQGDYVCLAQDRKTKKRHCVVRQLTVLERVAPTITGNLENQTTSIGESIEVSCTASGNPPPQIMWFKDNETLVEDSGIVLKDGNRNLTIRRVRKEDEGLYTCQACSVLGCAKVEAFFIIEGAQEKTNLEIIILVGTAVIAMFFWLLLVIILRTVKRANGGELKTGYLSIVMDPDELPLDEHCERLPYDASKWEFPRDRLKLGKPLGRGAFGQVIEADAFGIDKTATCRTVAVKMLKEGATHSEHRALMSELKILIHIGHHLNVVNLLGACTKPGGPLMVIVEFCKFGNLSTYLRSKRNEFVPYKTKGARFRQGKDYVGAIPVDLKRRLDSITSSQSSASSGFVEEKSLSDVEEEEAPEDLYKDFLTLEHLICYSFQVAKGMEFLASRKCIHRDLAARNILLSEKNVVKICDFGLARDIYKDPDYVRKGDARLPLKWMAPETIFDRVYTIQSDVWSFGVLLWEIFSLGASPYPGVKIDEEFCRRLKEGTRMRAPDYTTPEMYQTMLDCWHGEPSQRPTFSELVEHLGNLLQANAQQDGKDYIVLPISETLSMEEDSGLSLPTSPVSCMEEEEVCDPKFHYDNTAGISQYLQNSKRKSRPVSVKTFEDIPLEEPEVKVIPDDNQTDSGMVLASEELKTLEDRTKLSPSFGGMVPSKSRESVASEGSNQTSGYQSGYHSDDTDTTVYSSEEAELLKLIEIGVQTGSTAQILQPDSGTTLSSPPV
Sequence of Epidermal growth factor receptor (P00533 whole entry): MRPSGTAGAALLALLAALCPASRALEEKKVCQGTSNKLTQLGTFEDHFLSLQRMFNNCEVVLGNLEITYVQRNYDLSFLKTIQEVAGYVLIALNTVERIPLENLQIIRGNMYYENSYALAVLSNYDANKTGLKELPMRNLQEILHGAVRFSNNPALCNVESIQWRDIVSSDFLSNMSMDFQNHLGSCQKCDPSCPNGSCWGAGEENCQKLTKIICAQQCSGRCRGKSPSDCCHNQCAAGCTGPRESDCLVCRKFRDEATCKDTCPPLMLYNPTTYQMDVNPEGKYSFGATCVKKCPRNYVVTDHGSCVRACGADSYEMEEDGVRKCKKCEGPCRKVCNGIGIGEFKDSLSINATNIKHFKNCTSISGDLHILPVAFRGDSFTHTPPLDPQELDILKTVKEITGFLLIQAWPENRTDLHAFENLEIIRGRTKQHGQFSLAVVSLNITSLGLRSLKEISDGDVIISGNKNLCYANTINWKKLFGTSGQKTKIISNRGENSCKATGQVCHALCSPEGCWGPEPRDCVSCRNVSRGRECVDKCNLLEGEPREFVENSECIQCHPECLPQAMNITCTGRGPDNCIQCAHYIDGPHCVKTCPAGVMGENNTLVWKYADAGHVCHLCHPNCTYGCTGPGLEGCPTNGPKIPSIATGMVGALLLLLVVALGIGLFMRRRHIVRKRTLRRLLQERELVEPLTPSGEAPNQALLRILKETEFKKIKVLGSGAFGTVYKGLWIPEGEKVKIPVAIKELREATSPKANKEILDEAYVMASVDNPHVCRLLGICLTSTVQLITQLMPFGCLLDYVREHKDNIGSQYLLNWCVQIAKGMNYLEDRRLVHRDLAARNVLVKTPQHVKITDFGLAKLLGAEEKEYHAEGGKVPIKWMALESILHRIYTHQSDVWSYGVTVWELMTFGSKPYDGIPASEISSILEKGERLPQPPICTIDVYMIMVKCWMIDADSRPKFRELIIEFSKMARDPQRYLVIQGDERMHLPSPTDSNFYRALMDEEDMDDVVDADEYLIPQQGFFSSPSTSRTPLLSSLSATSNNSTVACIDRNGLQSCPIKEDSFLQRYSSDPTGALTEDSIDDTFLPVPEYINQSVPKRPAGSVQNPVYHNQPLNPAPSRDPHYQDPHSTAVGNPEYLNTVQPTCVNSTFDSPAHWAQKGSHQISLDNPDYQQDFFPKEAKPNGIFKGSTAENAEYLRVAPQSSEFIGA
Sequence of Casein kinase I isoform alpha (P48729 whole entry, canonical isoform): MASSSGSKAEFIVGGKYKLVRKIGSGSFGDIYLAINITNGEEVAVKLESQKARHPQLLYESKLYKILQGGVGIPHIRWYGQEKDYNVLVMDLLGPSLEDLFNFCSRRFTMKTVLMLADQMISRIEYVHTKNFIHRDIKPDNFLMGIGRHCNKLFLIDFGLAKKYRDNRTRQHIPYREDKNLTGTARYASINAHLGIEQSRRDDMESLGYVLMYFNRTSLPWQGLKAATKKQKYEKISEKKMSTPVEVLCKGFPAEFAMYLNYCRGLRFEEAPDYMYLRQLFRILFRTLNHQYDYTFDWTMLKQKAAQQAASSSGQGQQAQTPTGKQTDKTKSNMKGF
Sequence of Death-associated protein kinase 1 (P53355 whole entry): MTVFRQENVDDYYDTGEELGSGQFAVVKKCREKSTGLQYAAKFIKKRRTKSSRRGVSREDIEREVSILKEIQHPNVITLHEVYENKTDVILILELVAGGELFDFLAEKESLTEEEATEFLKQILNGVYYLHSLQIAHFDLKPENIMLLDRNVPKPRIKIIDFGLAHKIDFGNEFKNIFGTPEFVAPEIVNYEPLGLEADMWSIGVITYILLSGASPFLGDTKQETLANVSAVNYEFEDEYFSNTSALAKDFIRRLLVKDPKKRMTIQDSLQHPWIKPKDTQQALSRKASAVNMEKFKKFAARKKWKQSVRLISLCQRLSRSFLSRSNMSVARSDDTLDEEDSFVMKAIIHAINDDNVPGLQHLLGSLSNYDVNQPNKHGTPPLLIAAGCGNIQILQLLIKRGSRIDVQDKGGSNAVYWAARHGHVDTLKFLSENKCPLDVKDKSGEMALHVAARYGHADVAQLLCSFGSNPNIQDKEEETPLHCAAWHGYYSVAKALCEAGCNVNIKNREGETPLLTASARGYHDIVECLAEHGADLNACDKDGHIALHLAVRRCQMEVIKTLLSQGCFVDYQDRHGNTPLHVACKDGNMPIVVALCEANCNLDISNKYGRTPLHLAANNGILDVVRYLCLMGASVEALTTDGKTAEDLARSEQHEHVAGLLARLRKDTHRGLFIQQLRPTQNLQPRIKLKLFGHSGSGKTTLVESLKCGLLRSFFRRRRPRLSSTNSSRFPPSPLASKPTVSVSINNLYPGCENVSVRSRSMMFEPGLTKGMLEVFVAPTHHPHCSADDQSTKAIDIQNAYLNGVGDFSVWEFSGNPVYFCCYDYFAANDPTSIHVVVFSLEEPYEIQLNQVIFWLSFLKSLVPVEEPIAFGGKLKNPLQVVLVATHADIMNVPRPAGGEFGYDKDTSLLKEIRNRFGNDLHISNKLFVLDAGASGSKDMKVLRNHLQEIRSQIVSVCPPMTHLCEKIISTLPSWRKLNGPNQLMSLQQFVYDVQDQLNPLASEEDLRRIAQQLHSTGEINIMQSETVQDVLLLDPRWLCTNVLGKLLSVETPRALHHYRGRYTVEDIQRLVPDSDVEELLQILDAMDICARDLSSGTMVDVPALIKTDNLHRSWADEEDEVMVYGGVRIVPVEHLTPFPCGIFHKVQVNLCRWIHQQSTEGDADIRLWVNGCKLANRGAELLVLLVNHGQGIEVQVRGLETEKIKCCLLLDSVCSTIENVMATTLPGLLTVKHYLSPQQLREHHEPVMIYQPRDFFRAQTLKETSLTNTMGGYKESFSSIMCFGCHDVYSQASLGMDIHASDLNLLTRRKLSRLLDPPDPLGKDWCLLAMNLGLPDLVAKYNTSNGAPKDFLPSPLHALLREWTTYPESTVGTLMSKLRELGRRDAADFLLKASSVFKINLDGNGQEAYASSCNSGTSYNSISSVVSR

SMILES: Nc1nc(NCc2ccccc2)c2c(n1)[nH]c1ccc(O)cc12
Ki [1]: 700 nM
Ki ([2]; read-out: Ki): 2.76 µM

SMILES: Nc1nc(NCCc2ccccc2)c2c(n1)[nH]c1ccc(O)cc12
Ki [1]: 640 nM
Ki ([2]; read-out: Ki): 4.47 µM

SMILES: COc1ccc(CNc2nc(N)nc3[nH]c4ccc(O)cc4c23)cc1OC
Ki [1]: 3680 nM
Ki ([2]; read-out: Ki): 11.1 µM

SMILES: COc1ccc(CNc2nc(N)nc3[nH]c4cc(C)c(O)cc4c23)cc1
Ki [1]: 5950 nM

SMILES: Cc1cc2[nH]c3nc(N)nc(NCc4cccc(Cl)c4)c3c2cc1O
Ki [1]: 900 nM

SMILES: COc1cccc(CNc2nc(N)nc3[nH]c4ccc(O)cc4c23)c1
Ki [1]: 1260 nM
Ki ([2]; read-out: Ki): 3.99 µM

SMILES: C[C@@H](Nc1nc(N)nc2[nH]c3ccc(O)cc3c12)c1ccccc1
Ki [1]: 910 nM
Ki ([2]; read-out: Ki): 1.93 µM

SMILES: COc1ccccc1CNc1nc(N)nc2[nH]c3cc(C)c(O)cc3c12
Ki [1]: 4030 nM
Ki ([2]; read-out: Ki): 7.24 µM

SMILES: Cc1cc2[nH]c3nc(N)nc(NCc4ccccc4)c3c2cc1O
Ki [1]: 640 nM
Ki ([2]; read-out: Ki): 4.83 µM

SMILES: Cc1ccc(CNc2nc(N)nc3[nH]c4cc(C)c(O)cc4c23)cc1
IC50 [3]: > 100 µM
solubility [4]: Soluble
IC50 (Myotonin-protein kinase): > 100 µM
IC50 [5]: > 100 µM
IC50 [6]: > 100 µM
Ki [1]: 5670 nM
IC50 [7]: > 100 µM
IC50 [8]: > 100 µM
IC50 [9]: > 100 µM
IC50 [10]: > 100 µM
IC50 [11]: > 100 µM
Ki [2]: Not Active
IC50 (Wee1-like protein kinase): > 100 µM
IC50 [12]: > 100 µM
IC50 [13]: > 100 µM
IC50 [14]: > 100 µM

SMILES: COc1ccccc1CNc1nc(N)nc2[nH]c3ccc(O)cc3c12
inhibition of growth at 10 µM (NCI-H460): 82%
inhibition of growth at 10 µM (MDA-MB-231): 73%
inhibition of growth at 10 µM (Hs-578T): 41%
Ki [1]: 1870 nM
inhibition of growth at 10 µM (BT-549): 37%
inhibition of growth at 10 µM (HOP-92): 66%
inhibition of growth at 10 µM (MDA-MB-468): 55%
Ki ([2]; read-out: Ki): 0.85 µM
inhibition of growth at 10 µM (HOP-62): 63%

Compounds with a lower Ki [1], results first:

Ki [1]: 80 nM
Ki ([2]; read-out: Ki): 3.24 µM
SMILES: Nc1nc(NCc2ccc(Cl)cc2)c2c(n1)[nH]c1ccc(O)cc12
inhibition of growth at 10 µM (NCI-H460): 25%
inhibition of growth at 10 µM (MDA-MB-231): 65%
inhibition of growth at 10 µM (Hs-578T): 33%
inhibition of growth at 10 µM (BT-549): 24%
inhibition of growth at 10 µM (HOP-92): 57%
inhibition of growth at 10 µM (MDA-MB-468): 71%
inhibition of growth at 10 µM (HOP-62): 31%

Ki [1]: 370 nM
Ki [2]: Not Active
SMILES: Nc1nc(NCc2ccccc2)c2c(n1)[nH]c1cc(Br)c(O)cc12

Ki [1]: 290 nM
SMILES: Nc1nc(NCc2cccc(Cl)c2)c2c(n1)[nH]c1ccc(O)cc12

Ki [1]: 610 nM
Ki ([2]; read-out: Ki): 13.4 µM
SMILES: COc1cc2[nH]c3nc(N)nc(NCc4ccccc4)c3c2cc1O

Ki [1]: 90 nM
Ki ([2]; read-out: Ki): 3.26 µM
SMILES: Cc1ccc(CNc2nc(N)nc3[nH]c4ccc(O)cc4c23)cc1

Ki [1]: 110 nM
Ki [2]: Not Active
SMILES: Cc1cc2[nH]c3nc(N)nc(NCc4ccc(Cl)cc4)c3c2cc1O

Ki [1]: 270 nM
Ki [2]: Not Active
SMILES: Nc1nc(NCc2ccccc2)c2c(n1)[nH]c1cc(Cl)c(O)cc12
inhibition of growth at 10 µM (NCI-H460): 5%
inhibition of growth at 10 µM (MDA-MB-231): 34%
inhibition of growth at 10 µM (Hs-578T): 16%
inhibition of growth at 10 µM (BT-549): 21%
inhibition of growth at 10 µM (HOP-92): 19%
inhibition of growth at 10 µM (MDA-MB-468): 28%
inhibition of growth at 10 µM (HOP-62): 20%

Ki [1]: 520 nM
Ki ([2]; read-out: Ki): 4.15 µM
SMILES: C[C@H](Nc1nc(N)nc2[nH]c3ccc(O)cc3c12)c1ccccc1

Ki [1]: 120 nM
SMILES: COc1ccc(CNc2nc(N)nc3[nH]c4ccc(O)cc4c23)cc1

From ChEMBL document CHEMBL4020756, “Discovery of novel substituted benzo-anellated 4-benzylamino pyrrolopyrimidines as dual EGFR and VEGFR2 inhibitors” (Bioorg Med Chem Lett, 2017)
